Series [1] can be described thus: Acute toxicity in sc dosed mouse. The series is classed as organism-based. The note with it: in vivo.
Series [2] has as its system Rhesus monkey. As to the kind of experiment: Suppression of abstinence syndrome in morphine-dependent rhesus monkey up to 16 mg/kg. More on the design: dose 16 mg/kg. The note with it: Macaca mulatta. In kind it is functional, organism-based.
Series [3] concerns Rhesus monkey. As to the kind of experiment: Narcotic antagonist activity in morphine-dependent rhesus monkey assessed as mild to severe abstinence at 2 mg/kg. The series is classed as functional, organism-based. More on the design: dose 2 mg/kg. The note with it: Macaca mulatta. In outline:
(§1)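 Compound given to nonwithdrawn morphine-dependent monkeys; scored as precipitation of abstinence syndrome, with severity graded from mild to severe over the stated dose range.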

Series [4] concerns Mus musculus. As to the kind of experiment: Analgesic activity in sc dosed mouse by hot-plate method. In kind it is functional. Conditions: Mus musculus, sc; read-out: ED50. On the technique in general: In hot-plate and tail-flick tests a longer latency is read as antinociception.
Series [5] deals with Mus musculus. As to the kind of experiment: Analgesic activity in sc dosed mouse assessed as inhibition of AcOH-induced writhing. Conditions: Mus musculus, sc; read-out: ED50. In kind it is functional. In general terms: Writhing tests count abdominal constrictions after an irritant is injected.
The test system of series [6] is Oryctolagus cuniculus. The series can be described thus: Narcotic antagonist activity in iv dosed rabbit assessed as inhibition of morphine-induced respiratory depression. The series is classed as functional. The procedure, abridged: (§2)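 Rabbits given test compound iv; read-out is antagonism of morphine-induced respiratory depression; expressed as AD50 in mg/kg or as % antagonism at a fixed dose.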

Series [7] has as its system Rhesus monkey. As to the kind of experiment: Narcotic antagonist activity in morphine-dependent rhesus monkey assessed as mild to moderate abstinence at 3 to 12 mg/kg. In kind it is functional, organism-based. The note with it: Macaca mulatta. In outline: as §1
Series [8] has as its system Mus musculus. As to the kind of experiment: Analgesic activity in sc dosed mouse assessed as time duration of activity by hot-plate method. The series is classed as functional.
Series [9] has as its system Rhesus monkey. As to the kind of experiment: Suppression of abstinence syndrome in morphine-dependent rhesus monkey at 6 mg/kg. The series is classed as functional, organism-based. More on the design: dose 6 mg/kg. Conditions: Macaca mulatta.
Series [10] deals with Rhesus monkey. As to the kind of experiment: Narcotic antagonist activity in morphine-dependent rhesus monkey assessed as mild to severe abstinence at 2 to 8 mg/kg. The series is classed as functional, organism-based. The note with it: Macaca mulatta. The procedure, abridged:
as §1

Series [11] deals with Rhesus monkey. The series can be described thus: Suppression of abstinence syndrome in morphine-dependent rhesus monkey at 1 mg/kg. In kind it is functional, organism-based. More on the design: dose 1 mg/kg. Conditions: Macaca mulatta.
Series [12] concerns Rhesus monkey. As to the kind of experiment: Narcotic antagonist activity in morphine-dependent rhesus monkey assessed as mild to severe abstinence at 1 to 8 mg/kg. The series is classed as functional, organism-based. The note with it: Macaca mulatta. In outline: as §1
Series [13] deals with Rhesus monkey. As to the kind of experiment: Suppression of abstinence syndrome in morphine-dependent rhesus monkey at 1.5 mg/kg. In kind it is functional, organism-based. More on the design: dose 1.5 mg/kg. Conditions: Macaca mulatta.
Series [14] relates to Rhesus monkey. The series can be described thus: Narcotic antagonist activity in morphine-dependent rhesus monkey assessed as moderate to severe abstinence at 1.5 to 12 mg/kg. In kind it is functional, organism-based. Conditions: Macaca mulatta. The procedure, abridged:
as §1

Series [15] concerns Oryctolagus cuniculus. The series can be described thus: Narcotic antagonist activity in rabbit assessed as inhibition of morphine-induced respiratory depression at 5 mg/kg, iv. In kind it is functional. The procedure, abridged:
as §2

The subject of series [16] is Rhesus monkey. As to the kind of experiment: Narcotic antagonist activity in morphine-dependent rhesus monkey assessed as precipitation of abstinence up to 8 mg/kg. In kind it is functional, organism-based. More on the design: dose 8 mg/kg. The note with it: Macaca mulatta. The procedure, abridged: as §1
Series [17] has as its system Rhesus monkey. The series can be described thus: Suppression of abstinence syndrome in morphine-dependent rhesus monkey at 8 mg/kg. The series is classed as functional, organism-based. More on the design: dose 8 mg/kg. The note with it: Macaca mulatta.
In series [18] the test system is Rhesus monkey. As to the kind of experiment: Suppression of abstinence syndrome in morphine-dependent rhesus monkey up to 8 mg/kg. In kind it is functional, organism-based. More on the design: dose 8 mg/kg. Conditions: Macaca mulatta.
The test system of series [19] is Mus musculus. As to the kind of experiment: Analgesic activity in mouse assessed as inhibition of AcOH-induced writhing up to 22.5 mg/kg, sc. The series is classed as functional, organism-based. More on the design: dose 22.5 mg/kg.
Series [20] concerns Rhesus monkey. As to the kind of experiment: Suppression of abstinence syndrome in morphine-dependent rhesus monkey at 5 mg/kg. The series is classed as functional, organism-based. More on the design: dose 5 mg/kg. Conditions: Macaca mulatta.
In series [21] the test system is Mus musculus. The series can be described thus: Analgesic activity in mouse by hot-plate method up to 100 mg/kg, sc. In kind it is functional, organism-based. More on the design: dose 100 mg/kg.
The subject of series [22] is Rhesus monkey. The series can be described thus: Narcotic antagonist activity in morphine-dependent rhesus monkey assessed as mild to severe abstinence at 2.5 to 20 mg/kg. In kind it is functional, organism-based. Conditions: Macaca mulatta. The procedure, abridged:
as §1

In series [23] the test system is Oryctolagus cuniculus. The series can be described thus: Narcotic antagonist activity in rabbit assessed as inhibition of morphine-induced respiratory depression up to 1 mg/kg, iv. The series is classed as functional, organism-based. More on the design: dose 1 mg/kg. In outline: as §2
In series [24] the test system is Rhesus monkey. The series can be described thus: Suppression of abstinence syndrome in morphine-dependent rhesus monkey up to 6 mg/kg. More on the design: dose 6 mg/kg. The series is classed as functional, organism-based. The note with it: Macaca mulatta.

The structures appear in SMILES notation. Active and inactive are the calls of the source. The calls are words filed in the database; no cut-off is given here.

Usually LD50 stands for the dose expected to kill half of the subjects tested. A word on the ED50: it is the dose that gives a 50% effect, or the effect in half of the subjects. In general, inhibition in vivo refers to how much of the control response was suppressed.

In [1], `COc1cccc(C23CCCC(C2)N(CCCC(=O)c2ccc(F)cc2)C3)c1.Cl` (racemic) registered an LD50 greater than 225 mg/kg. The outcome in the series on Rhesus monkey [2] and with Rhesus monkey [3] was inactive. Further, the ED50 in the series with Mus musculus [4] is 4.2 mg/kg; in the series with Mus musculus [5], 3 mg/kg.
As to `CN1C[C@]2(c3cccc(O)c3)CCC[C@H]1C2`, in series [1], the LD50 was found to be 90.7 mg/kg. The AD50 in the series with Oryctolagus cuniculus [6] turned out to be 4.1 mg/kg. The ED50 with Mus musculus [4] stood at 3.6 mg/kg; in the series with Mus musculus [5] it was 3.7 mg/kg. In addition, in the series with Rhesus monkey [7], the outcome was Active. Moreover, in the series with Mus musculus [8], the Time worked out at 140 min. In addition, in the series with Rhesus monkey [9], the result was inactive.
With `CC1N(C)C2CCCC1(c1cccc(O)c1)C2` (racemic; 8), the result in the series on Rhesus monkey [10] was Active. In addition, in the series with Rhesus monkey [11], the result was inactive.
In the case of `CC(=O)Oc1cccc(C23CCCC(C2)N(C)C3C)c1` (single isomer, unassigned; (+)), the outcome in the series on Rhesus monkey [12] was Active. Further, in the series with Rhesus monkey [11], the result was inactive.
Take `Br.C[C@H]1N(C)[C@H]2CCC[C@]1(c1cccc(O)c1)C2`: the LD50 in series [1] was 123 mg/kg. Also, the result in the series with Rhesus monkey [13] was inactive. For the same molecule, the outcome in the series with Rhesus monkey [14] was Active. Also, in the series on Oryctolagus cuniculus [15], the inhibition in vivo at 5 mg/kg came out at 42%. In addition, the ED50 is 2.9 mg/kg in the series with Mus musculus [4] and 1.2 mg/kg in the series with Mus musculus [5]. The Time in the series with Mus musculus [8] stood at 148.6 min.
Take `CN1CC2(c3cccc(O)c3)CCCC1C2` (racemic): the outcome in the series with Rhesus monkey [16] and with Rhesus monkey [17] was inactive. Besides, the 50% lethal dose (LD50) in series [1] came to 133 mg/kg. Also, the AD50 in the series with Oryctolagus cuniculus [6] is 3.1 mg/kg. For the same molecule, the ED50 worked out at 14.3 mg/kg with Mus musculus [4] and 12.3 mg/kg with Mus musculus [5]. For the same molecule, the Time in the series with Mus musculus [8] was 137 min.
As to `CC1N(CC2CC2)C2CCCC1(c1cccc(O)c1)C2.Cl` (racemic), in the series with Rhesus monkey [18], the outcome was inactive. The same molecule displayed an LD50 in [1] of 59.8 mg/kg. Further, the AD50 with Oryctolagus cuniculus [6] was 0.1 mg/kg. Further, the 50% effective dose (ED50) in the series on Mus musculus [4] came out at 5.8 mg/kg; with Mus musculus [5] it was 2.2 mg/kg.
For the molecule `Br.C[C@@H]1N(C)[C@@H]2CCC[C@@]1(c1cccc(O)c1)C2`, the result in the series on Mus musculus [19], in the series on Rhesus monkey [20] and in the series on Mus musculus [21] was inactive. Also, the LD50 in series [1] was determined as 82.7 mg/kg. For the same molecule, the inhibition in vivo at 5 mg/kg in the series with Oryctolagus cuniculus [15] was 48%. Besides, the result in the series with Rhesus monkey [22] was Active.
Turning to `CC1N(CCc2ccccc2)C2CCCC1(c1cccc(O)c1)C2.Cl` (racemic), in the series with Oryctolagus cuniculus [23], the inhibition result is “inactive”. Besides, the LD50 in series [1] stood at 27.6 mg/kg. In addition, the ED50 in the series on Mus musculus [4] stood at 0.3 mg/kg; in the series on Mus musculus [5] it was 0.61 mg/kg. For the same molecule, the outcome in the series on Rhesus monkey [24] was inactive.

For the origin of these results see ChEMBL document CHEMBL3244161, “Azabicycloalkanes as analgetics. 3. Structure-activity relationships of 1-phenyl-6-azabicyclo[3.2.1]octanes and absolute stereochemistry of (+)-1-(3-hydroxyphenyl)-6-methyl-6-azabicyclo[3.2.1]octane and its 7-endo-methyl derivative” (J Med Chem, 1977).
